# Screening results from PubChem BioAssay.
# T cruzi inh: blocks replication of Trypanosoma cruzi; T. cruzi beta-gal in NIH3T3, luminescence, 90 h; inhibition, % (no concentration beside the values); 1.4% of 300,000 active;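 active means mean inhibition across valid replicates above about 55%, limit read from the data; inconclusive means mean below that limit but half or more replicates reach it; inactive means mean below it, under half of replicates reach it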;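 further: signal also drops with host cell toxicity which is not excluded here; 0% = plate median of DMSO wells and 100% = zero luminescence signal; higher percent means less beta-gal luminescence so fewer parasites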
#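 compound dosing = single 50 nL compound addition per well in DMSO | material = NIH/3T3 host cells with β-galactosidase reporter T. cruzi | input = 5,000 host fibroblasts per well | timing = ≥90 h infection period, 3 h prior cell attachment | read-out basis = percent inhibition of parasite-derived β-gal signal | detection = GalScreen β-gal luminescence, detergent lysis, 60 min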
# Beta apoptosis: blocks beta cell apoptosis | INS-1E cytokine-induced death, ATP luminescence, 48 h; percent of positive-control rescue, neutral wells zero | protection from apoptosis, % (concentration not given with the values) | 0.8% of 300,000 active;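 active means Every replicate reaches about 75%, or at least half do and their mean reaches it too, limit read from the data; inconclusive means At least half of replicates reach the limit but their mean does not; inactive means Under half of replicates reach the limit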;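 further: 0% = cytokine-treated negative control wells and 100% = positive control rescue; higher means more ATP so stronger rescue from cytokine killing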
# Calb FLC: C. albicans growth modulation with fluconazole; C. albicans CaCi-2 + fluconazole, Alamar Blue growth, 48 h; growth inhibition, % (no concentration beside the values); 0.57% of 300,000 active; AID 1979;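 active means growth inhibition above about 58% in most replicates, limit read from the data, passing the limit was not always enough; inconclusive means exactly half the replicates above a set limit; inactive means most replicates below a set limit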;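 further: all wells also contain fluconazole at 8 µg/ml as a sub-toxic cotreatment; 0% = median of DMSO wells and 100% = median of geldanamycin control wells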
# CSC inhib: cancer stem cell inhibition; cancer stem cell-like cells viability, luminescence; inhibition, % at 7.5 µM; 1.1% of 300,000 active; in the data active means inhibition above about 75%; inconclusive means no clear call, values can overlap the other calls; tested in HMLE shEcad cells
# SKKanGAS inh: blocks kanamycin growth of S. pyogenes SKKanGAS strain; BacTiter-Glo, 6 h; inhibition, % at 7.5 µM; 1.3% of 300,000 active;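 active means mean replicate score, as percent of positive control median, at least 50; inconclusive means mean below 50 but one replicate at or above 50; inactive means mean and every replicate below 50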;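 further: strain carries kanamycin resistance gene driven by streptokinase promoter and grows in 40 µg/ml kanamycin; loss of luminescence reflects streptokinase promoter inhibition or plain growth inhibition; 0% = median of DMSO wells and 100% = positive control at its reference dose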
# Mdm2-MdmX inh: human Mdm2/MdmX binding inhibition | 3% of 330,000 active | O15151+Q00987 | SaOS-2 split-luciferase Mdm2/MdmX complementation, luminescence | inhibition, % at 8 µM;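 active means inhibition of at least 50% at 8 µM in the primary screen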
# Target sequence (O15151 whole entry, looked up): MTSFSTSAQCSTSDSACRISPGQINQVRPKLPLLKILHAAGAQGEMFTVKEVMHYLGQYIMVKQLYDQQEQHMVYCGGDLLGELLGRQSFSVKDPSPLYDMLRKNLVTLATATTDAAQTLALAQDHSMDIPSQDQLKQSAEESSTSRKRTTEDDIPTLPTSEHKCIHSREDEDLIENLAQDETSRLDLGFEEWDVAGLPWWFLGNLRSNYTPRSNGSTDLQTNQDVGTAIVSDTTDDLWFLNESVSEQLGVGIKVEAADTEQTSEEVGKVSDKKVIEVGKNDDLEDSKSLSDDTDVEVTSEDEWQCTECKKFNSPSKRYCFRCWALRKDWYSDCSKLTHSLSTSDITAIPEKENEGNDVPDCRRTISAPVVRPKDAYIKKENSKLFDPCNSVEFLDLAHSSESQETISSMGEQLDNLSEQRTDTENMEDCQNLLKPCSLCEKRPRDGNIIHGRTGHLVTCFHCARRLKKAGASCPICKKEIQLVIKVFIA
# Target sequence (Q00987 whole entry, looked up): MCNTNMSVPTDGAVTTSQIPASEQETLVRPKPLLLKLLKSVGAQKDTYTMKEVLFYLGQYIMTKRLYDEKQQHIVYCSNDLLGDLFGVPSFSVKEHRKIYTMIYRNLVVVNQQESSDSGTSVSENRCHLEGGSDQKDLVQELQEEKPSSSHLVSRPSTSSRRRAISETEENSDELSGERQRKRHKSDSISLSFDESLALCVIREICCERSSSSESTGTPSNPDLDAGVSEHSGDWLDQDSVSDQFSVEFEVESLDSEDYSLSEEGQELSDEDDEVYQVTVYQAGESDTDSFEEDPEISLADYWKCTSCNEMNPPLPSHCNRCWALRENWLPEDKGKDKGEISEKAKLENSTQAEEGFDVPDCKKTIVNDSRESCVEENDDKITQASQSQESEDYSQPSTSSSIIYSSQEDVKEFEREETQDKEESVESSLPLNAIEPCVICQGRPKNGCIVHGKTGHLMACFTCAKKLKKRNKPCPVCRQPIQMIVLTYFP
# * hit, by the source's call; ? = inconclusive; . = no result given. The list is not random: actives were taken first. Their share in the collection is about 5.7%.
SMILES,T cruzi inh,Beta apoptosis,Calb FLC,CSC inhib,SKKanGAS inh,Mdm2-MdmX inh
Cc1cc(NC(=O)c2ccc(S(=O)(=O)N3CCc4ccccc43)cc2)no1,19,2,-3,-33,28,29
O=C(CSc1nnc(Cn2nnc3ccccc32)o1)N(Cc1ccc(F)cc1)c1ccccc1,13,109*,10,40,4,13
Cc1cc(NC(=O)/C=C/c2ccccc2Cl)n(-c2nc3ccccc3[nH]2)n1,47,38,-3,37,81*,-8
COc1ccc(C2N(C(=O)CN3CCCC3)CCCN2S(=O)(=O)c2ccccc2)cc1 (stereo unspecified),0,-1,-1,-2,-28,6
O=C(NCC(c1cccnc1)N1CCN(c2ccccc2)CC1)C1CCCCC1 (stereo unspecified),56*,4,-18,-2,1,23
Cc1ccc(S(=O)(=O)c2nc(NCc3ccc4c(c3)OCO4)sc2Cl)cc1,61*,-2,-15,-4,8,17
CCCCCCCC[n+]1cccc(C(=O)N(CC)CC)c1,-5,-8,-10,9,4,-12
NC1=NC[C@H](Cc2ccc(O)cc2)N1CCC12CC3CC(CC(C3)C1)C2,20,3,106*,-7,15,21
CCC(CC)COC(=O)C(C#N)c1nc2ccccc2nc1N1CCN(CC)CC1 (stereo unspecified),55*,8,54,-2,8,44
O=C(Nc1cccc2cccnc12)c1ccc(Cl)cc1,-11,.,-5,.,0,-30
COc1c(C)cc(S(=O)(=O)NCc2ccccn2)c(C)c1C,5,-8,5,-15,-5,-6
Cc1ccc(C)c(-c2nnc(NC(=O)COc3ccccc3)o2)c1,-9,-2,?,.,105*,22
O=C(Nc1ccccc1N1CCCC1)c1cccc(-c2cc3ccccc3oc2=O)c1,12,6,7,90*,8,-6
O=C(CSc1cccc[n+]1[O-])c1cc(Cl)ccc1Cl,53,12,100*,-1,28,2
COc1ccc(CCNCC(O)COc2cccc(C(C)=O)c2)cc1OC (stereo unspecified),56*,.,6,.,2,-26
O=C(COC(=O)c1cc(=O)[nH]c(=O)[nH]1)Nc1ccccc1F,.,2,.,-15,.,23
CCc1ccc(NC(=O)C(C)OC(=O)CC(NC(C)=O)c2ccccc2)cc1 (stereo unspecified),-1,-2,0,-15,1,9
Cc1[nH]c2ccc(F)cc2c1CCN(Cc1cccnc1)C(=S)NC(C)(C)C,65*,-6,3,-4,-3,14
O=C(NN=Cc1ccc(N2CCOCC2)s1)c1ccc([N+](=O)[O-])cc1,.,1,.,-10,.,33
COC(=O)c1cc(C(=O)Nc2nc3ccccc3[nH]2)cc([N+](=O)[O-])c1,25,10,-4,-11,63*,-6
O=C(NCCc1ccccc1)C1(S(=O)(=O)c2ccc(Cl)cc2)CC1,-7,1,-4,-4,2,-11
COc1cc2c(cc1OC)CN(S(=O)(=O)/C=C/c1ccccc1)CC2,2,.,7,.,0,9
C=CCn1c(CNc2ccccc2)nnc1SCC(=O)N/N=C/c1ccc(O)cc1O,15,0,-1,86*,15,29
CCCCN(C(=O)/C=C/c1ccco1)c1c(N)n(Cc2ccccc2)c(=O)[nH]c1=O,.,-3,113*,-2,.,-1
CN1c2ccccc2C(C)(C)[C@]12C=Cc1cc(O)ccc1O2,34,47,5,-11,7,49
SMILES,T cruzi inh,Beta apoptosis,Calb FLC,CSC inhib,SKKanGAS inh,Mdm2-MdmX inh
CCOC(=O)COc1ccccc1/C=C\[N+](=O)[O-],9,106*,4,-4,5,.
Cc1cc(C)c(OCC(=O)OC(C)C(=O)NC2CC2)c(C)c1 (stereo unspecified),-20,2,?,17,-2,-1
CCC(NC(=O)CCc1c(C)c2cc3c(C)c(C)oc3cc2oc1=O)C(=O)N[C@@H](Cc1ccccc1)C(=O)O (stereo partly specified),3,2,-2,-13,61*,-26
CC(C)n1nc(C(=O)Nc2nnc(SCc3c(Cl)cccc3Cl)s2)c2ccccc2c1=O,-12,-6,-12,36,64*,45
O=C(c1cnn2c(C(F)F)cc(-c3ccccc3)nc12)N1CCN(Cc2ccc3c(c2)OCO3)CC1,50,12,-1,0,6,25
O=C(c1cn(-c2ccccc2)nc1-c1cccs1)N(CCO)Cc1ccccc1,-6,3,-3,12,5,3
CCC(=O)N1CCN(c2ccc(NC(=O)c3ccc4c(c3)OCCO4)cc2)CC1,5,1,-1,3,-7,-14
CC(=O)Nc1ccc(NC(=O)/C=C/c2ccc3c(c2)OCO3)cc1,-11,2,1,48,-5,-2
Cn1nc(N2CCN(S(=O)(=O)c3ccccc3)CC2)c(=O)n(C)c1=O,.,7,.,-10,.,-6
Cc1ccc(Cl)c(OCC(=O)Nc2ccccc2N2CCCCC2)c1,31,.,-3,-14,?,17
O=C(Nc1ccc(Nc2ccccc2)cc1)c1cccc(F)c1,4,7,15,75*,1,-59
COc1ccc(N2CCN(CCCNC(=O)CN3C(=O)COc4ccccc43)CC2)cc1,1,-1,-8,9,-12,3
COc1cccc(N/N=C/c2cccc(Br)c2O)c1,65*,19,-7,44,63*,-49
Cc1nc(C)c(C(=O)N/N=C/c2cc(Br)ccc2O)s1,23,80*,89*,66,91*,50
O=C(C[n+]1cnn(CC(=O)c2ccc(Cl)cc2Cl)c1)c1ccc([N+](=O)[O-])cc1,7,7,-1,21,93*,.
C[C@@H]1NS(=O)(=O)[C@H]2C[C@@H]3C=C[C@]2(O3)[C@H]1OC(=O)c1ccc(C(C)(C)C)cc1,.,-4,.,-6,.,19
O=C(/C=C/c1ccc(N2CCCCC2)c([N+](=O)[O-])c1)c1ccc(O)cc1,17,7,-1,110*,37,43
CC(=O)c1ccc(S(=O)(=O)N(CC(=O)NC2CC2)Cc2ccc(F)cc2)cc1,.,.,.,.,.,18
Cc1cnc(C(=O)N2CCc3c([nH]c4ccccc34)C2c2ccc(F)cc2)cn1 (stereo unspecified),14,11,?,1,-2,13
CCOC(=O)N1CCC(=NNc2nc3ccccc3s2)CC1,-10,4,?,0,1,-19
CCOC(=O)N/N=C\c1ccc([N+](=O)[O-])s1,25,.,10,2,-4,28
